# Screening results: PubChem BioAssay, several laboratories
# Sampled rows, rich in hits. Any-hit rate of the full collection: about 2.1%.
# Efflux pump mplx – inhibitors of Candida efflux pumps in yeast, primary screen, S. cerevisiae, Nile Red, multiplex. AID 485275, 2010. inhibition, % at 10 µM. S. cerevisiae Candida pump triplex. 330,000 compounds, 0.44% hits;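 active = plate passing quality check with inhibition over a set limit, or well fluorescence over plate mean plus 4 SD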;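 also: Nile Red retained in pooled yeast measured as flow cytometry median fluorescence; 0% = buffer negative control and 100% = Enniatin B positive control; higher means more Nile Red kept so more efflux inhibition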
# RTF Ca sens act – cardiac RTF calcium sensitivity activators, primary screen, biochemical, IANBD-TnC fluorescence, EC20 calcium. IANBD-labeled TnC RTF fluorescence at EC20 calcium; 0% EC20 calcium, 100% full calcium. AID 493008, 2010. 340,000 compounds, 0.24% hits. activation, % at 7.2 µM;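 active = activation above the mean over all tested compounds plus 3 SD, cut at about 30% in these data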;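 also: rise in fluorescence read as greater calcium sensitivity of cardiac thin filaments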
# SUMO Mot1 rescue – yeast Mot1-301 growth rescue at high temperature, primary screen, SUMOylation pathway inhibitor project, S. cerevisiae, ATP luminescence, 38.5C; growth rescue, % at 18.8 µM; 320,000 compounds, 1% hits; S. cerevisiae Mot1-301 growth rescue; percent above DMSO median, 100 means doubled;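 active = every valid replicate shows activation above 250% relative to neutral control wells; inactive = the rest, any valid replicate at or below 250%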;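 also: OY570 slx delta 5 strain wells were the positive control but not used for scaling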
# UCH37 inh – inhibitors of human UCH37 deubiquitinase, primary screen, biochemical, Ub-AMC cleavage, fluorescence. Ubiquitin carboxyl-terminal hydrolase isozyme L5 (Homo sapiens), Q9Y5K5. purified proteasome/UCH37. inhibition, % (no concentration beside the values). 330,000 compounds, 0.33% hits. AID 588478, 2011;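 active = mean inhibition over replicate wells above about 20%, limit read from the data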;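 also: 0% = compound-free wells with enzyme and 100% = wells lacking proteasome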
# Target sequence (Q9Y5K5 whole entry, looked up): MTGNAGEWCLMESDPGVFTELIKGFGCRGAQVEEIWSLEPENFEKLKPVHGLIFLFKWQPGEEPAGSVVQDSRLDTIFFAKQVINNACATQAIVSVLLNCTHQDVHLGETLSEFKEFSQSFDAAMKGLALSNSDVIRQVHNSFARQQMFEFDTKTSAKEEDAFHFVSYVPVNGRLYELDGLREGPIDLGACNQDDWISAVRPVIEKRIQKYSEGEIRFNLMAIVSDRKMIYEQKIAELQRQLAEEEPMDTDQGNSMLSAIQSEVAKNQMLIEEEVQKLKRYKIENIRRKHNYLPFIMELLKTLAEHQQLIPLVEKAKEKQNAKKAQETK
#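 Material: human UCH37 enzyme supplied as purified proteasome complex. Measure: % inhibition of Ub-AMC cleavage fluorescence. Medium: pH 7.4 Tris-HCl (50 mM) with ovalbumin, ATP-MgCl2, DTT. Times: 30 min preincubation with enzyme, 25 min cleavage at room temperature. Detection: AMC fluorescence intensity at 355/460 nm.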
# RTF Ca sens inh – cardiac RTF calcium sensitivity inhibitors, primary screen, biochemical, IANBD-TnC fluorescence, EC70 calcium. Troponin I, cardiac muscle (Homo sapiens) + Troponin T, cardiac muscle (Homo sapiens) + …. IANBD-labeled cardiac RTF, Ca2+ fluorescence. inhibition, % at 7.15 µM. 340,000 compounds, 0.12% hits. AID 493244, 2011;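 active = inhibition above the mean inhibition of all tested compounds plus 3 SD, cut at about 17% in these data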;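 also: assay run at fixed EC70 calcium of 1.6 mM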
# ARNT TACC3 PPI – disruptors of ARNT/TACC3 protein interaction, primary screen, biochemical, AlphaScreen, single concentration | Transforming acidic coiled-coil-containing protein 3 (Homo sapiens), Q9Y6A5 | AlphaScreen His-ARNT PAS-B/GST-TACC3 binding, luminescence; TACC3 fragment carries E629A point mutation | inhibition, % at 9.99 µM | 390,000 compounds, 0.66% hits | AID 623870, 2012;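 active = mean inhibition of replicates at least 50% and at least half of replicates each reaching 50%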;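 also: 0% = complete ARNT plus TACC3 wells and 100% = ARNT alone without TACC3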
# Starred values were filed as active, the others as inactive; x = no result shown; + = active, no number; ! = not active in a repeat.
SMILES,Efflux pump mplx,RTF Ca sens act,SUMO Mot1 rescue,UCH37 inh,RTF Ca sens inh,ARNT TACC3 PPI
Cc1nc(Cl)c2c(n1)NC1=C(O2)C(=O)CCC1,0.0,47.1*,-24.6,-9.9,-74.5,3.9
COc1ccc2c(c1OC)C(=O)OC2C1c2c(cc3c(c2OC)OCO3)CCN1C (stereo not drawn),0.0,5.6,483.9*!,2.3,6.0,-12.3
O=C(C1CCCN(C2CC(=O)N(c3ccc(F)cc3)C2=O)C1)N1CCCC1 (stereo not drawn),0.1,-2.3,197.9,-1.5,-6.1,-9.1
COCc1cc(C)nc(OCC(=O)NN=Cc2ccc(-c3cc([N+](=O)[O-])ccc3C)o2)c1C#N,x,x,x,13.5,x,x
CC1=CC(=C(c2ccc(O)c(C)c2)c2ccccc2S(=O)(=O)O)C=CC1=O,x,x,x,15.0,x,x
O=C(NN=C1CCc2ccccc21)c1ccccc1Cl,x,x,x,-0.1,x,x
CC(=O)c1ccc(OCC(O)CN2CCN(Cc3ccc4c(c3)OCO4)CC2)cc1 (stereo not drawn),-0.1,-2.5,9.1,1.4,-4.6,-9.1
CCc1cc(C)cc(OCCNC(=O)c2ncn[nH]2)c1,0.0,3.5,-4.4,-2.2,5.9,33.4
COc1ccccc1/C=C\C(=O)NCC(=O)N/N=C/c1ccc(O)cc1O,-0.1,-2.9,-4.3,x,3.7,54.2*
O=c1cccccc1NCc1ccccc1,-0.1,1.2,1.2,5.4,-3.5,2.7
O=C(O)CNC(=S)N(Cc1ccccc1F)C1CCCCC1,0.1,0.8,+,2.1,-0.8,-7.7
Cc1ccc(C=N/N=C2/NC(=O)C(CC(=O)N3CCOCC3)S2)cc1 (stereo not drawn),x,x,x,10.4,x,x
Cc1cccc(N2CCN(C(=S)NC3CCCCC3)CC2)c1C,-0.2,2.5,+,1.8,-0.5,6.6
CC(C)C(=O)Nc1ccc(N2CCCC2)c(Cl)c1,-0.1,8.8,496.9*,-1.2,-5.7,4.1
Cc1ccnc2nc(C(=O)Nc3nc4ccccc4s3)nn12,0.3,8.8,-1.9,6.3,-8.6,-0.7
Cc1ccc(-n2c(C)c(C)c3c(NCCO)ncnc32)cc1,0.0,-3.8,-7.0,3.0,-3.6,26.8*
Cc1nc(C(F)(F)F)c(C(=O)NN=C(N)c2ccccn2)s1,x,x,x,3.7,x,x
O=[N+]([O-])c1ccc(Cl)c(C=NNc2nc(N3CCOCC3)nc(N3CCOCC3)n2)c1,x,x,x,4.5,x,x
C/C(=N\NC(=O)C1CCCN(S(=O)(=O)c2ccccc2)C1)c1ccccn1 (stereo not drawn),-0.1,0.4,-18.3,x,-1.5,53.0*
COc1ccc(Br)cc1C=NNC(=O)C[n+]1ccccc1,x,x,x,3.9,x,x
CSC1=NSC2=NC(=O)/C(=C\c3coc4ccccc4c3=O)C(=N)N12,0.0,192.9*,19.5,-11.6,-142.8,18.5
Cn1c(=O)c2c(nc(NCC3CCCO3)n2Cc2ccccc2)n(C)c1=O (stereo not drawn),0.0,4.3,x,25.8*,-6.4,-25.8
O=C1C(Cl)=C(NCc2cccnc2)C(=O)c2ccccc21,0.2,-0.8,21.5,24.9*,-2.3,22.7
CCCc1c(C(=O)Nc2ccc(F)cc2F)cnn1-c1ccccc1,-0.1,-4.2,8.1,5.2,1.2,-3.0
C[C@H](CO)N1C[C@H](C)[C@H](CN(C)S(=O)(=O)c2cccs2)Oc2c(NC(=O)c3ccncc3)cccc2C1=O,x,x,x,x,x,+
SMILES,Efflux pump mplx,RTF Ca sens act,SUMO Mot1 rescue,UCH37 inh,RTF Ca sens inh,ARNT TACC3 PPI
COc1ccc(C=NN(C(C)=O)c2nc(-c3ccc(C)cc3)cs2)cc1,x,x,x,0.8,x,x
CCOC(=O)/C(N=Nc1ccc(C(=O)O)cc1[N+](=O)[O-])=C(\C)O,0.0,4.4,355.8,23.3*,-7.2,-4.2
Oc1cccc2cnccc12,0.0,3.9,34.2,3.0,7.8,-3.9
O=C(NCc1ccccn1)Nc1cc(Cl)ccc1Cl,0.1,4.0,1.9,5.9,-0.4,18.2
COc1ccc(C(=O)Oc2c(CN3CCOCC3)cc(Cl)c3cccnc23)cc1,-0.1,2.8,-16.4,-3.4,6.1,64.7*
CCC(NC(=O)CCc1c(C)c2cc3c(-c4ccccc4)coc3cc2oc1=O)C(=O)O (stereo not drawn),0.4,-2.7,13.8,-3.7,0.8,26.6
NC1=NC[C@H](Cc2ccc(O)cc2)N1CCc1cccc2ccccc12,-0.1,-2.0,14.6,0.4,-5.5,x
O=C(C1CCCN(C2CC(=O)N(c3ccc(Cl)cc3)C2=O)C1)N1CCCC1 (stereo not drawn),0.1,4.6,266.5*,-1.4,-5.9,-8.1
ON=Cc1cc(Br)ccc1OCc1ccccc1F,x,x,x,1.9,x,x
Cc1cc(C)n(CC(=O)N/N=C/c2cc(Br)cc([N+](=O)[O-])c2O)n1,0.1,-11.6,-2.4,x,-9.3,2.9
CCCCn1c(N)c(N(Cc2ccccc2OC)C(=O)CN2C(=O)NC(C)(c3ccccc3)C2=O)c(=O)[nH]c1=O (stereo not drawn),0.0,-5.4,5.0,x,-3.1,1.2
CCN(C(=O)CSc1nc2ccccc2c(=O)n1-c1ccc(C)cc1)C1CCS(=O)(=O)C1 (stereo not drawn),0.2,3.3,3.8,-0.7,-2.7,4.9
COc1ccc(/C(N)=N/OC(=O)Cc2cccs2)cc1,0.0,-6.9,8.8,-1.3,-14.0,0.7
COc1ccc(-n2nnnc2S(=O)(=O)Cc2ccc(C(=O)O)cc2)cc1,0.2,0.5,-8.6,1.1,-5.0,-5.3
COC(=O)c1ccc(N2C(=O)CC(N(C)CCc3ccc(OC)c(OC)c3)C2=O)cc1 (stereo not drawn),0.0,0.9,302.6*,1.3,-5.7,-4.2
Cc1ncc(CO)c(/C=N/NC(=O)c2ccccc2Br)c1O,0.4,-2.9,-4.9,x,-9.6,60.8*
NC(=S)NN=Cc1ccccc1OCc1cccc(Cl)c1,x,x,x,0.6,x,x
O=C(N/N=C/c1sc2ccccc2c1O)c1ccccc1,-0.2,47.1*,-6.7,x,-45.9,61.2*
OCCC1CN(Cc2cccn2-c2cccnc2)CCN1Cc1ccc(F)cc1 (stereo not drawn),0.0,-1.1,357.7*,-0.5,-9.8,-7.1
COc1ccc(OCC(O)CN2CCN(Cc3ccc4c(c3)OCO4)CC2)cc1 (stereo not drawn),-0.5,7.1,7.5,3.1,-2.8,47.1*
CCOC(=O)/C(=C\c1ccc(N2CCC(c3ccccc3)=N2)cc1)C(C)=O,x,72.2*,x,-148.6,-65.9,x
O=[N+]([O-])c1cc(Cl)cc(/C=N/NC(=S)Nc2ccc(S(=O)(=O)N3CCOCC3)cc2)c1O,0.4,-4.8,-5.0,x,4.1,69.6*
COc1ccc(-c2noc(CCC(=O)NCCc3ccccc3)n2)cc1,0.0,37.8*,7.5,0.0,-4.3,0.1
